Reference: ChEMBL document CHEMBL1157912, “Impact of nature and length of linker incorporated in agonists on toll-like receptor 9-mediated immune responses” (J Med Chem, 2010)

Key:
[1] = biological target: T1, Toll-like receptor 9 (Homo sapiens) (UniProt Q9NR96); test: Induction of TLR9-mediated immune stimulation in human PBMC assessed as IL1Ralpha production at 10 ug/ml after 24 hrs by luminex multiplex assay (RVb = 0.12 +/- 0.03 ng/ml)
T1 sequence (whole entry): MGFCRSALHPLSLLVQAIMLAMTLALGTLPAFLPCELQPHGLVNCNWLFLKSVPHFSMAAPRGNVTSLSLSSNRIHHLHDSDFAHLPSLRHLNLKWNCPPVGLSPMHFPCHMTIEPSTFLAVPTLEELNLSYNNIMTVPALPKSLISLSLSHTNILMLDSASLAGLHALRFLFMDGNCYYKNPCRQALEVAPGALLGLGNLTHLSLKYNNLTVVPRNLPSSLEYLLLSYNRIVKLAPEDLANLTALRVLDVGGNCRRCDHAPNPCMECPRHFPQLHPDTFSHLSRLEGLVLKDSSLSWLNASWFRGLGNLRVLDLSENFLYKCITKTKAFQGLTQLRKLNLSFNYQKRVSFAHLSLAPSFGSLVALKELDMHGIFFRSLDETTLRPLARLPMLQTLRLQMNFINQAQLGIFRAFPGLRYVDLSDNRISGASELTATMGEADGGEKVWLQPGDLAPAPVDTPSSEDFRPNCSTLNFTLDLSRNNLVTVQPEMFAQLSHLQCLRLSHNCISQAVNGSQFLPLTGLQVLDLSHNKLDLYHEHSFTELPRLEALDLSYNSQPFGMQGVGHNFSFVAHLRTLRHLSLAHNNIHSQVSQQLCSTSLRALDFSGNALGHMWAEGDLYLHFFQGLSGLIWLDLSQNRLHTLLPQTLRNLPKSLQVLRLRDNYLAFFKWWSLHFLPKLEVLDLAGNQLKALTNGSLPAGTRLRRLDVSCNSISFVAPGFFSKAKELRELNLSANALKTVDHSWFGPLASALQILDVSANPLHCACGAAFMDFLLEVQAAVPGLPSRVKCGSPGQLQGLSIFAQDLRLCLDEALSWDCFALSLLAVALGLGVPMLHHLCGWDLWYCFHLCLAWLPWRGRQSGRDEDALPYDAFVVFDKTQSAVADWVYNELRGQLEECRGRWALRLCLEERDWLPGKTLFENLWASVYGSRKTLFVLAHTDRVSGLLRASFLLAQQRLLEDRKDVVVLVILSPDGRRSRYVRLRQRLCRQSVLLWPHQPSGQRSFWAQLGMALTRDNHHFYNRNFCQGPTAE

[2] = biological target: T1, Toll-like receptor 9 (Homo sapiens); test: Induction of TLR9-mediated immune stimulation in human PBMC assessed as IL2R production at 10 ug/ml after 24 hrs by luminex multiplex assay (RVb = 0.02 +/- 0.01 ng/ml)
[3] = biological target: T1, Toll-like receptor 9 (Homo sapiens); test: Induction of TLR9-mediated immune stimulation in human PBMC assessed as IL6 production at 2 ug/ml after 24 hrs by luminex multiplex assay (RVb = 0.01 ng/ml)
[4] = biological target: T1, Toll-like receptor 9 (Homo sapiens); test: Induction of TLR9-mediated immune stimulation in human PBMC assessed as IL6 production at 10 ug/ml after 24 hrs by luminex multiplex assay (RVb = 0.01 ng/ml)
[5] = biological target: T1, Toll-like receptor 9 (Homo sapiens); test: Induction of TLR9-mediated immune stimulation in human PBMC assessed as IL12 production at 10 ug/ml after 24 hrs by luminex multiplex assay (RVb = 0.00 ng/ml)
[6] = biological target: T1, Toll-like receptor 9 (Homo sapiens); test: Induction of TLR9-mediated immune stimulation in human PBMC assessed as MIP1alpha production at 10 ug/ml after 24 hrs by luminex multiplex assay (RVb = 0.01 ng/ml)
[7] = biological target: T1, Toll-like receptor 9 (Homo sapiens); test: Induction of TLR9-mediated immune stimulation in human PBMC assessed as IP10 production at 2 ug/ml after 24 hrs by luminex multiplex assay (RVb = 0.00 ng/ml)
[8] = biological target: T1, Toll-like receptor 9 (Homo sapiens); test: Induction of TLR9-mediated immune stimulation in human PBMC assessed as IP10 production at 10 ug/ml after 24 hrs by luminex multiplex assay (RVb = 0.00 ng/ml)
[9] = biological target: T1, Toll-like receptor 9 (Homo sapiens); test: Induction of TLR9-mediated immune stimulation in human PBMC assessed as RANTES production at 2 ug/ml after 24 hrs by luminex multiplex assay (RVb = 0.05 +/- 0.04 ng/ml)
[10] = biological target: T1, Toll-like receptor 9 (Homo sapiens); test: Induction of TLR9-mediated immune stimulation in human PBMC assessed as MCP1 production at 2 ug/ml after 24 hrs by luminex multiplex assay (RVb = 0.08 +/- 0.02 ng/ml)
[11] = biological target: T1, Toll-like receptor 9 (Homo sapiens); test: Induction of TLR9-mediated immune stimulation in human PBMC assessed as MCP1 production at 10 ug/ml after 24 hrs by luminex multiplex assay (RVb = 0.08 +/- 0.02 ng/ml)
[12] = biological target: T1, Toll-like receptor 9 (Homo sapiens); test: Induction of TLR9-mediated human B cell proliferation assessed as [3H]thymidine uptake after 56 hrs by scintillation counting
Outline: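 B cells were purified from human PBMCs (healthy volunteers), about 1 × 10⁵ cells, and stimulated with various agonist concentrations for 56 h. Cells were then pulsed with 0.75 μCi [³H]-thymidine and harvested 16 h later. Incorporation was counted by scintillation and reported as cpm.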

SMILES | Activity [1] [ng/mL] | Activity [2] [ng/mL] | Activity [3] [ng/mL] | Activity [4] [ng/mL] | Activity [5] [ng/mL] | Activity [6] [ng/mL] | Activity [7] [ng/mL] | Activity [8] [ng/mL] | Activity [9] [ng/mL] | Activity [10] [ng/mL] | Activity [11] [ng/mL] | Activity [12]
Cc1cn([C@H]2C[C@H](OCCC(O)CCOP(=O)(S)O[C@H]3C[C@H](n4cc(C)c(=O)[nH]c4=O)O[C@@H]3COP(=O)(S)O[C@H]3[C@@H](O)[C@H](n4ccc(N)nc4=O)O[C@@H]3COP(=O)(S)O[C@H]3C[C@H](n4cc(C)c(=O)[nH]c4=O)O[C@@H]3COP(=O)(S)O[C@H]3C[C@H](n4cc(C)c(=O)[nH]c4=O)O[C@@H]3COP(=O)(S)O[C@H]3C[C@H](n4ccc5c(=O)[nH]c(N)nc54)O[C@@H]3COP(=O)(S)O[C@H]3[C@@H](O)[C@H](n4ccc(N)nc4=O)O[C@@H]3COP(=O)(S)O[C@H]3C[C@H](n4cc(C)c(=O)[nH]c4=O)O[C@@H]3COP(=O)(S)O[C@H]3[C@@H](O)[C@H](n4cnc5c(=O)[nH]c(N)nc54)O[C@@H]3COP(=O)(S)O[C@H]3C[C@H](n4cc(C)c(=O)[nH]c4=O)O[C@@H]3COP(=O)(S)O[C@H]3[C@@H](O)[C@H](n4ccc(N)nc4=O)O[C@@H]3COP(=O)(S)O[C@H]3C[C@H](n4cc(C)c(=O)[nH]c4=O)O[C@@H]3CO)[C@@H](COP(=O)(S)O[C@H]3[C@@H](O)[C@H](n4ccc(N)nc4=O)O[C@@H]3COP(=O)(S)O[C@H]3C[C@H](n4cc(C)c(=O)[nH]c4=O)O[C@@H]3COP(=O)(S)O[C@H]3C[C@H](n4cc(C)c(=O)[nH]c4=O)O[C@@H]3COP(=O)(S)O[C@H]3C[C@H](n4ccc5c(=O)[nH]c(N)nc54)O[C@@H]3COP(=O)(S)O[C@H]3[C@@H](O)[C@H](n4ccc(N)nc4=O)O[C@@H]3COP(=O)(S)O[C@H]3C[C@H](n4cc(C)c(=O)[nH]c4=O)O[C@@H]3COP(=O)(S)O[C@H]3[C@@H](O)[C@H](n4cnc5c(=O)[nH]c(N)nc54)O[C@@H]3COP(=O)(S)O[C@H]3C[C@H](n4cc(C)c(=O)[nH]c4=O)O[C@@H]3COP(=O)(S)O[C@H]3[C@@H](O)[C@H](n4ccc(N)nc4=O)O[C@@H]3COP(=O)(S)O[C@H]3C[C@H](n4cc(C)c(=O)[nH]c4=O)O[C@@H]3CO)O2)c(=O)[nH]c1=O (stereo partly specified) | 63 | 0.12 | 0.31 | 0.47 | 0.17 | 0.17 | 0.02 | 0.02 | 0.31 | 0.25 | 0.64 | Dose-dependent effect
Cc1cn([C@H]2C[C@H](OCCOCCOCCOCCOP(=O)(S)O[C@H]3C[C@H](n4cc(C)c(=O)[nH]c4=O)O[C@@H]3COP(=O)(S)O[C@H]3[C@@H](O)[C@H](n4ccc(N)nc4=O)O[C@@H]3COP(=O)(S)O[C@H]3C[C@H](n4cc(C)c(=O)[nH]c4=O)O[C@@H]3COP(=O)(S)O[C@H]3C[C@H](n4cc(C)c(=O)[nH]c4=O)O[C@@H]3COP(=O)(S)O[C@H]3C[C@H](n4ccc5c(=O)[nH]c(N)nc54)O[C@@H]3COP(=O)(S)O[C@H]3[C@@H](O)[C@H](n4ccc(N)nc4=O)O[C@@H]3COP(=O)(S)O[C@H]3C[C@H](n4cc(C)c(=O)[nH]c4=O)O[C@@H]3COP(=O)(S)O[C@H]3[C@@H](O)[C@H](n4cnc5c(=O)[nH]c(N)nc54)O[C@@H]3COP(=O)(S)O[C@H]3C[C@H](n4cc(C)c(=O)[nH]c4=O)O[C@@H]3COP(=O)(S)O[C@H]3[C@@H](O)[C@H](n4ccc(N)nc4=O)O[C@@H]3COP(=O)(S)O[C@H]3C[C@H](n4cc(C)c(=O)[nH]c4=O)O[C@@H]3CO)[C@@H](COP(=O)(S)O[C@H]3[C@@H](O)[C@H](n4ccc(N)nc4=O)O[C@@H]3COP(=O)(S)O[C@H]3C[C@H](n4cc(C)c(=O)[nH]c4=O)O[C@@H]3COP(=O)(S)O[C@H]3C[C@H](n4cc(C)c(=O)[nH]c4=O)O[C@@H]3COP(=O)(S)O[C@H]3C[C@H](n4ccc5c(=O)[nH]c(N)nc54)O[C@@H]3COP(=O)(S)O[C@H]3[C@@H](O)[C@H](n4ccc(N)nc4=O)O[C@@H]3COP(=O)(S)O[C@H]3C[C@H](n4cc(C)c(=O)[nH]c4=O)O[C@@H]3COP(=O)(S)O[C@H]3[C@@H](O)[C@H](n4cnc5c(=O)[nH]c(N)nc54)O[C@@H]3COP(=O)(S)O[C@H]3C[C@H](n4cc(C)c(=O)[nH]c4=O)O[C@@H]3COP(=O)(S)O[C@H]3[C@@H](O)[C@H](n4ccc(N)nc4=O)O[C@@H]3COP(=O)(S)O[C@H]3C[C@H](n4cc(C)c(=O)[nH]c4=O)O[C@@H]3CO)O2)c(=O)[nH]c1=O (stereo partly specified) | 69.9 | 0.17 | 0.14 | 0.58 | 0.15 | 0.27 | 0.02 | 0.03 | 0.7 | 0.22 | 7.13 | Dose-dependent effect
Cc1cn([C@H]2C[C@H](O[C@H]3C[C@@H](O)C[C@@H](OP(=O)(S)O[C@H]4C[C@H](n5cc(C)c(=O)[nH]c5=O)O[C@@H]4COP(=O)(S)O[C@H]4[C@@H](O)[C@H](n5ccc(N)nc5=O)O[C@@H]4COP(=O)(S)O[C@H]4C[C@H](n5cc(C)c(=O)[nH]c5=O)O[C@@H]4COP(=O)(S)O[C@H]4C[C@H](n5cc(C)c(=O)[nH]c5=O)O[C@@H]4COP(=O)(S)O[C@H]4C[C@H](n5ccc6c(=O)[nH]c(N)nc65)O[C@@H]4COP(=O)(S)O[C@H]4[C@@H](O)[C@H](n5ccc(N)nc5=O)O[C@@H]4COP(=O)(S)O[C@H]4C[C@H](n5cc(C)c(=O)[nH]c5=O)O[C@@H]4COP(=O)(S)O[C@H]4[C@@H](O)[C@H](n5cnc6c(=O)[nH]c(N)nc65)O[C@@H]4COP(=O)(S)O[C@H]4C[C@H](n5cc(C)c(=O)[nH]c5=O)O[C@@H]4COP(=O)(S)O[C@H]4[C@@H](O)[C@H](n5ccc(N)nc5=O)O[C@@H]4COP(=O)(S)O[C@H]4C[C@H](n5cc(C)c(=O)[nH]c5=O)O[C@@H]4CO)C3)[C@@H](COP(=O)(S)O[C@H]3[C@@H](O)[C@H](n4ccc(N)nc4=O)O[C@@H]3COP(=O)(S)O[C@H]3C[C@H](n4cc(C)c(=O)[nH]c4=O)O[C@@H]3COP(=O)(S)O[C@H]3C[C@H](n4cc(C)c(=O)[nH]c4=O)O[C@@H]3COP(=O)(S)O[C@H]3C[C@H](n4ccc5c(=O)[nH]c(N)nc54)O[C@@H]3COP(=O)(S)O[C@H]3[C@@H](O)[C@H](n4ccc(N)nc4=O)O[C@@H]3COP(=O)(S)O[C@H]3C[C@H](n4cc(C)c(=O)[nH]c4=O)O[C@@H]3COP(=O)(S)O[C@H]3[C@@H](O)[C@H](n4cnc5c(=O)[nH]c(N)nc54)O[C@@H]3COP(=O)(S)O[C@H]3C[C@H](n4cc(C)c(=O)[nH]c4=O)O[C@@H]3COP(=O)(S)O[C@H]3[C@@H](O)[C@H](n4ccc(N)nc4=O)O[C@@H]3COP(=O)(S)O[C@H]3C[C@H](n4cc(C)c(=O)[nH]c4=O)O[C@@H]3CO)O2)c(=O)[nH]c1=O (stereo partly specified) | 97.2 | 0.28 | 0.3 | 0.67 | 0.2 | 0.67 | 0.03 | 0.03 | 0.93 | 0.29 | 8.45 | Dose-dependent effect
